In ChEMBL document CHEMBL2331483, “3-Hydroxypyridin-2-thione as novel zinc binding group for selective histone deacetylase inhibition” (J Med Chem, 2013):
The source made the active and inactive calls. No cut-off for these calls is given here.

Test system: not listed separately
Test: Aqueous solubility of the compound
Type: physicochemical
Settings: buffer

Q: With `CN(C)c1ccc(-c2ccc(Cn3cccc(O)c3=S)cc2)cc1` as the compound, how does the solubility read?
A: < 65 µg/mL

Q: With `Oc1ccc[nH]c1=S` as the compound, how does the solubility read?
A: < 65 µg/mL

Test system: Jurkat
Test: cells
Type: functional, cell-based, Homo sapiens
Settings: Homo sapiens, Jurkat, 72 h; read-out: IC50

Q: For `CN(C)c1ccc(-c2ccc(Cn3cccc(O)c3=S)cc2)cc1`, which IC50 is on record?
A: 10.6 µM

Q: Which IC50 does the source give for `Oc1cccn(Cc2cn(-c3ccccc3)nn2)c1=S` here?
A: 4.68 µM

Same assay, conditions: jurkat

Q: For `Oc1ccc[nH]c1=S`, which IC50 is on record?
A: Not Active

Test system: DU-145
Test: Cytotoxicity against human DU145 cells assessed as growth inhibition by MTS assay
Type: functional, cell-based
Settings: Homo sapiens, DU-145; read-out: IC50
Summary of the method: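 Cells kept at 37°C in 5% CO2. DU-145 grew in EMEM and LNCaP in RPMI 1640, each with 10% FBS. Cells were plated 24 h before compound treatment, with top concentration 20 μM and final DMSO 0.1%. Viability was read by MTS per the kit protocol. IC50 is mean ± SD from at least 2 independent triplicate experiments.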

Q: For `CN(C)c1ccc(-c2ccc(Cn3cccc(O)c3=S)cc2)cc1`, which IC50 is on record?
A: > 20 µM

Q: Which IC50 does the source give for `Oc1cccn(Cc2cn(-c3ccccc3)nn2)c1=S` here?
A: > 20 µM

Same assay, conditions: du-145

Q: With `Oc1ccc[nH]c1=S` as the compound, how does the IC50 read?
A: Not Active

Test system: LNCaP
Test: Cytotoxicity against human LNCAP cells assessed as growth inhibition by MTS assay
Type: functional, cell-based
Settings: Homo sapiens, LNCaP; read-out: IC50
Summary of the method: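 Cells kept at 37°C in 5% CO2. Cells were plated 24 h before compound treatment, with top concentration 20 μM and final DMSO 0.1%. Viability was read by MTS per the kit protocol. IC50 is mean ± SD from at least 2 independent triplicate experiments.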

Q: For `CN(C)c1ccc(-c2ccc(Cn3cccc(O)c3=S)cc2)cc1`, which IC50 is on record?
A: 16.2 µM

Q: With `Cc1ccccc1-c1ccc(Cn2cccc(O)c2=S)cc1` as the compound, how does the IC50 read?
A: 7.75 µM

Q: With `Oc1cccn(Cc2cn(-c3ccccc3)nn2)c1=S` as the compound, how does the IC50 read?
A: 13.1 µM

Same assay, conditions: lncap

Q: For `Oc1ccc[nH]c1=S`, which IC50 is on record?
A: Not Active

Target: T1, Histone deacetylase 8 (Homo sapiens) (UniProt Q9BY41)
T1 sequence (whole entry): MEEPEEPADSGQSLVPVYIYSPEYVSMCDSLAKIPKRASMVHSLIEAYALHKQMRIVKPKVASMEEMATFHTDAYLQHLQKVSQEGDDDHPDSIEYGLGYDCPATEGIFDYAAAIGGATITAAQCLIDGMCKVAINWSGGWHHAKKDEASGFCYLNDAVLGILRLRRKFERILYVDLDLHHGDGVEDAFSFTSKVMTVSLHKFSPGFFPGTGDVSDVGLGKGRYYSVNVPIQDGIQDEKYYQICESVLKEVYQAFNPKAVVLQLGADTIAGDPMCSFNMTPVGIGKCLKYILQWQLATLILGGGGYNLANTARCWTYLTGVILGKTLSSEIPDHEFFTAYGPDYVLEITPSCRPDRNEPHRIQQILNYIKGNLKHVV
Test: Inhibition of HDAC8 (unknown origin) at 10 uM after 60 mins by SAMDI […] analysis relative to control
Settings: not given
Summary of the method: (§1)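 Label-free SAMDI deacetylase assay: isoform-optimized peptide substrate (50 μM) with enzyme (250 nM) and inhibitor, 60 min at 37°C. Reactions were quenched with TSA, immobilized on maleimide monolayers, washed and read by MALDI-MS. Yield came from substrate and deacetylated product peak intensities, in triplicate.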

Q: With `CN(C)c1ccc(-c2ccc(Cn3cccc(O)c3=S)cc2)cn1` as the compound, how does the inhibition read?
A: 34%

Q: Which inhibition does the source give for `Oc1cccnc1O` here?
A: < 20%

Target: T2, Protein deacetylase HDAC6 (Homo sapiens) (UniProt Q9UBN7)
T2 sequence (whole entry): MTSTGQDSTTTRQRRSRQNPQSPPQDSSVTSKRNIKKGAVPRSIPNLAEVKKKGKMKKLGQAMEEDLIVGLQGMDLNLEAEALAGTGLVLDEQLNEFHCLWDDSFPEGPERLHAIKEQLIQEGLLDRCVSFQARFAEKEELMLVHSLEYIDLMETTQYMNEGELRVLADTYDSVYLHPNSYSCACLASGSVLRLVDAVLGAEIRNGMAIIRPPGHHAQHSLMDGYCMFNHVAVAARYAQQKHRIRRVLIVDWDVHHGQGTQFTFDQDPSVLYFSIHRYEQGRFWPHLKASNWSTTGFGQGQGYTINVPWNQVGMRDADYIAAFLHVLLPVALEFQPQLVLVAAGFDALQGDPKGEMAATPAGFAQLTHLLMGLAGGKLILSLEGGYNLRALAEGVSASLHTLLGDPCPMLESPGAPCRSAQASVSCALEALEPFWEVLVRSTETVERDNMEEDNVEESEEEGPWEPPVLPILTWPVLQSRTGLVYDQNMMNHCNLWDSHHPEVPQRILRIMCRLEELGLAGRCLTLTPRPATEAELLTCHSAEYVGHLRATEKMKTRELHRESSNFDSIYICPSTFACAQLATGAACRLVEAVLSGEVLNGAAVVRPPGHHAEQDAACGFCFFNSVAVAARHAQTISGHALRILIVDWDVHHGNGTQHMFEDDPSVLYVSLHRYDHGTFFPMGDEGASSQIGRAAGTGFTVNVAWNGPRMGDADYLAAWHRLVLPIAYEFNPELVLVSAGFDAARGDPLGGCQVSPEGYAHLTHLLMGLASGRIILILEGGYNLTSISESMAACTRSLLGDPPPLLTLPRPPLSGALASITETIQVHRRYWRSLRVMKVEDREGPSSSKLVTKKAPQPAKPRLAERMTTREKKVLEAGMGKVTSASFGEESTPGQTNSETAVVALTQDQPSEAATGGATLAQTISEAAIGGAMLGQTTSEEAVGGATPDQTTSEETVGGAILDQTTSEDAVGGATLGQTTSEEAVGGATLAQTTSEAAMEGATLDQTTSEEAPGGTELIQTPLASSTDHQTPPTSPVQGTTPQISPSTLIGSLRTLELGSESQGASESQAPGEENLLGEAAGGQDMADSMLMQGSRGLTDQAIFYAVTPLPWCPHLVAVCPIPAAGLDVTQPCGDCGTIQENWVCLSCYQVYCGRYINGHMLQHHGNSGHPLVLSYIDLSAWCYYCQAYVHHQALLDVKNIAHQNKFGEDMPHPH
Test: Inhibition of HDAC6 (unknown origin) at 10 uM after 60 mins by SAMDI […] analysis relative to control
Settings: not given
Summary of the method: as §1

Q: For `CN(C)c1ccc(-c2ccc(Cn3cccc(O)c3=S)cc2)cc1`, which inhibition is on record?
A: < 20%

Q: With `Oc1cccnc1O` as the compound, how does the inhibition read?
A: < 20%

Q: For `N#Cc1cccc(-c2ccc(Cn3cccc(O)c3=S)cc2)c1`, which inhibition is on record?
A: 44%

Target: T1, Histone deacetylase 8 (Homo sapiens)
Test: (§2) Inhibition of HDAC8 (unknown origin) after 60 mins by SAMDI […] analysis
Settings: not given

Q: With `N#Cc1ccc(-c2ccc(Cn3cccc(O)c3=O)cc2)cc1` as the compound, how does the inhibition read?
A: inactive

Q: For `Cc1ccc(-c2ccc(Cn3cccc(O)c3=O)cc2)cc1`, which inhibition is on record?
A: inactive

Q: With `CN(C)c1ccc(-c2ccc(Cn3cccc(O)c3=O)cc2)cn1` as the compound, how does the inhibition read?
A: inactive

Q: With `Cc1ccccc1-c1ccc(Cn2cccc(O)c2=O)cc1` as the compound, how does the inhibition read?
A: inactive

Q: Which inhibition does the source give for `Cc1cccc(-c2ccc(Cn3cccc(O)c3=O)cc2)c1` here?
A: inactive

Q: For `N#Cc1cccc(-c2ccc(Cn3cccc(O)c3=O)cc2)c1`, which inhibition is on record?
A: inactive

Q: For `O=c1c(O)cccn1Cc1ccc(-c2ccncc2)cc1`, which inhibition is on record?
A: inactive

Q: With `Cn1cccc(O)c1=O` as the compound, how does the inhibition read?
A: inactive

Q: Which inhibition does the source give for `O=c1c(O)cccn1Cc1ccccc1` here?
A: inactive

Q: For `O=c1c(O)cccn1Cc1ccc(-c2ccccc2)cc1`, which inhibition is on record?
A: inactive

Q: With `CN(C)c1ccc(-c2ccc(Cn3cccc(O)c3=O)cc2)cc1` as the compound, how does the inhibition read?
A: inactive

Target: T3, Histone deacetylase 8 (Homo sapiens, UniProt Q9BY41)
T3 sequence (Q9BY41 whole entry): T1 sequence (whole entry)
Test: as §2
Settings: not given

Q: For `Oc1cccn(Cc2cn(-c3ccccc3)nn2)c1=S`, which IC50 is on record?
A: 1.57 µM

Target: Histone deacetylase 1 (Homo sapiens) (UniProt Q13547)
Test: Inhibition of HDAC1 (unknown origin) after 60 mins by SAMDI […] analysis
Settings: not given
Summary of the method: as §1

Sequence of Histone deacetylase 1 (Homo sapiens) (Q13547 whole entry): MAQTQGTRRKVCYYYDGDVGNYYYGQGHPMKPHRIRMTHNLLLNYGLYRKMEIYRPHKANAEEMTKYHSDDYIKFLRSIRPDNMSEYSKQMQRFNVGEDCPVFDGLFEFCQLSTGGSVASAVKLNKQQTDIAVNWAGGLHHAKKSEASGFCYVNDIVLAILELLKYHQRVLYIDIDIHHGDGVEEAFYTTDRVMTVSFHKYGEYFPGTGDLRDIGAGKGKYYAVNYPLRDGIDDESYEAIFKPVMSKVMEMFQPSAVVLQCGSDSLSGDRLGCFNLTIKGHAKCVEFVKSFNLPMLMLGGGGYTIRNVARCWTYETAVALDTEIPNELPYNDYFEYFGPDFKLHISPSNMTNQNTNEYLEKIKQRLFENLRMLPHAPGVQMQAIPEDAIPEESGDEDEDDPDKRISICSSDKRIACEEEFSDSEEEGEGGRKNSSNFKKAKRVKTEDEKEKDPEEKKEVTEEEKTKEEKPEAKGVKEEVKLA

Q: With `N#Cc1ccc(-c2ccc(Cn3cccc(O)c3=O)cc2)cc1` as the compound, how does the inhibition read?
A: inactive

Q: For `Cc1ccc(-c2ccc(Cn3cccc(O)c3=O)cc2)cc1`, which inhibition is on record?
A: inactive

Q: With `CN(C)c1ccc(-c2ccc(Cn3cccc(O)c3=O)cc2)cn1` as the compound, how does the inhibition read?
A: inactive

Q: With `Cc1ccccc1-c1ccc(Cn2cccc(O)c2=O)cc1` as the compound, how does the inhibition read?
A: inactive

Q: For `Cc1cccc(-c2ccc(Cn3cccc(O)c3=O)cc2)c1`, which inhibition is on record?
A: inactive

Q: With `N#Cc1cccc(-c2ccc(Cn3cccc(O)c3=O)cc2)c1` as the compound, how does the inhibition read?
A: inactive

Q: For `O=c1c(O)cccn1Cc1ccc(-c2ccncc2)cc1`, which inhibition is on record?
A: inactive

Q: Which inhibition does the source give for `Cn1cccc(O)c1=O` here?
A: inactive

Q: For `O=c1c(O)cccn1Cc1ccccc1`, which inhibition is on record?
A: inactive

Q: For `O=c1c(O)cccn1Cc1ccc(-c2ccccc2)cc1`, which inhibition is on record?
A: inactive

Q: With `CN(C)c1ccc(-c2ccc(Cn3cccc(O)c3=O)cc2)cc1` as the compound, how does the inhibition read?
A: inactive

Target: T2, Protein deacetylase HDAC6 (Homo sapiens)
Test: Inhibition of HDAC6 (unknown origin) after 60 mins by SAMDI mass spectrometric analysis
Settings: not given

Q: Which inhibition does the source give for `N#Cc1ccc(-c2ccc(Cn3cccc(O)c3=O)cc2)cc1` here?
A: inactive

Q: Which inhibition does the source give for `Cc1ccc(-c2ccc(Cn3cccc(O)c3=O)cc2)cc1` here?
A: inactive

Q: Which inhibition does the source give for `CN(C)c1ccc(-c2ccc(Cn3cccc(O)c3=O)cc2)cn1` here?
A: inactive

Q: With `Cc1ccccc1-c1ccc(Cn2cccc(O)c2=O)cc1` as the compound, how does the inhibition read?
A: inactive

Q: Which inhibition does the source give for `Cc1cccc(-c2ccc(Cn3cccc(O)c3=O)cc2)c1` here?
A: inactive

Q: With `N#Cc1cccc(-c2ccc(Cn3cccc(O)c3=O)cc2)c1` as the compound, how does the inhibition read?
A: inactive

Q: For `O=c1c(O)cccn1Cc1ccc(-c2ccncc2)cc1`, which inhibition is on record?
A: inactive

Q: With `Cn1cccc(O)c1=O` as the compound, how does the inhibition read?
A: inactive

Q: With `O=c1c(O)cccn1Cc1ccccc1` as the compound, how does the inhibition read?
A: inactive

Q: For `O=c1c(O)cccn1Cc1ccc(-c2ccccc2)cc1`, which inhibition is on record?
A: inactive

Q: Which inhibition does the source give for `CN(C)c1ccc(-c2ccc(Cn3cccc(O)c3=O)cc2)cc1` here?
A: inactive
